The test system of data set [1] is Staphylococcus aureus. Nature of the data set: Antimicrobial activity against methicillin resistant Staphylococcus aureus DM21455 by broth macrodilution method. Format: functional. In outline:
(§1)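 Broth macrodilution MIC in Mueller Hinton broth following CLSI guidelines. Inoculum was prepared by direct colony suspension from an 18−20 h tryptic soy agar plate.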

Data set [2] has as its system Staphylococcus aureus. Nature of the data set: Antimicrobial activity against Staphylococcus aureus DM4001 by broth macrodilution method. Format: functional. Summed up: as §1
Data set [3] can be described thus: Selectivity index, ratio of HC50 for induction of hemolysis in New Zealand white rabbit RBC to MIC for Staphylococcus aureus DM09809R.
Data set [4] is described as follows: Selectivity index, ratio of HC50 for induction of hemolysis in New Zealand white rabbit RBC to MIC for Staphylococcus aureus DM4001.
For data set [5], the system named is Staphylococcus aureus. Nature of the data set: Antimicrobial activity against Staphylococcus aureus ATCC 29213 infected in mouse cornea infection model assessed as reduction in viable bacterial count at 0.02% solution applied topically 5 times/day dosed 1 day after infection relative to control. Format: functional. In outline:
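Mouse cornea given three superficial 1 mm scratches on one eye under ketamine/xylazine, then 10 μL of S. aureus ATCC 29213 suspension (1 × 10^8 CFU/mL in USP phosphate buffer) applied topically. Treated topically 5 times/day from day 1 postinfection; PBS negative control; 4 mice/group killed on days 1, 2 and 3. Corneas homogenized in 0.9% NaCl with 0.25% BSA, plated in duplicate on TSA (48 h, 35 °C); log10 CFU/cornea.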

The nature of data set [6]: Selectivity index, ratio of HC50 for induction of hemolysis in New Zealand white rabbit RBC to MIC for Bacillus cereus ATCC 11778.
Data set [7] concerns Staphylococcus aureus. Nature of the data set: Antimicrobial activity against methicillin resistant Staphylococcus aureus DM09809R by broth macrodilution method. Format: functional. Summed up: as §1
Data set [8] in a line: Induction of hemolysis in New Zealand white rabbit RBC after 1 hr. The format is cell-based, Oryctolagus cuniculus, Erythrocyte. The following applies: New Zealand white, red blood cells (RBC). In outline: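 Fresh red blood cells isolated from New Zealand white rabbits. Lysis measured over a compound concentration series; HC50 taken as the concentration lysing 50% of RBCs.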

Data set [9] in a line: Selectivity index, ratio of HC50 for induction of hemolysis in New Zealand white rabbit RBC to MIC for Staphylococcus aureus DM21455.
The subject of data set [10] is Bacillus cereus. Nature of the data set: Antimicrobial activity against Bacillus cereus ATCC 11778 by broth macrodilution method. Format: functional. In outline: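 CLSI broth macrodilution in Mueller Hinton broth. Inoculum was made by direct colony suspension from colonies on an 18−20 h tryptic soy agar plate. The value is the MIC.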

From ChEMBL document CHEMBL3414569, “Amino acid modified xanthone derivatives: novel, highly promising membrane-active antimicrobials for multidrug-resistant Gram-positive bacterial infections” (J Med Chem, 2015) come the findings set out here.

≈ marks a conversion by molar mass, not a printed value.

Usually MIC stands for the lowest concentration that inhibits growth of the organism. Read a high MIC as a need for much substance. One may read the HC50 as the concentration that lyses half of the red blood cells. Read a low HC50 as more damage to red cells.

As to `CCN(CC)CCCCOc1cc2oc3cc(OCCCCN(CC)CC)c(OC)c(CC=C(C)C)c3c(=O)c2c(O)c1CC=C(C)C`, the minimal inhibitory concentration (MIC) was found to be 0.5 µg/mL (≈ 0.752 µM) in [1], 2 µg/mL (≈ 3.01 µM) in data set [2], 2 µg/mL (≈ 3.01 µM) in data set [7] and 3 µg/mL (≈ 4.51 µM) in [10]. Besides, the Selectivity Index in data set [3], in data set [4], in [6] and in [9] was 7 in each case. Besides, in [5], the Ratio is under 1. For the same compound, in data set [8], the HC50 at 1 h was found to be 20 µg/mL.
